# Measurements published in publication PMC9494814 (Cell, 2022).
# Read-outs that look alike come from different tables or passages of the source.
# Assays:
# [1] = molecular target: T1, αIIbβ3 headpiece (Homo sapiens, UniProt P05106+P08514); conditions: for conformational state of headpiece molecules in the crystal lattice: state 1 closed, state 8 open
# How it was run: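 Closed αIIbβ3 headpiece–10E5 Fab crystals stabilised in 15% PEG 8000, 0.2 M ammonium sulfate, 0.1 M Tris-HCl pH 8.9, with glycerol raised in 5% steps to 15%. Compound (0.1-1 mM) added in the final 20% glycerol cryo step, with 1 mM MgCl2/1 mM CaCl2 or 2 mM MnCl2/0.2 mM CaCl2. Soaked 4 h, plunge-frozen in liquid N2. Synchrotron diffraction data collected, then structure refinement.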
# [2] = molecular target: αIIbβ3 on washed human platelets (Homo sapiens, UniProt P05106+P08514); assay: Platelets LIBS exposure assay; type: cell-based
# How it was run: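 Blood from drug-free healthy donors was taken into acid-citrate-dextrose. PRP was spun (140xg, 12 min), given PGE1 at 50 ng/ml, pelleted, washed in citrate-dextrose buffer pH 6.5 and resuspended in Tyrode's pH 7.4 with 1% BSA and 1 mM Ca²⁺/Mg²⁺. […] Read-out was unwashed flow cytometry MFI, over three days with two donors.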
# [3] = molecular target: T1, αIIbβ3 headpiece; assay: Size-exclusion chromatography; type: biochemical; conditions: 10 μM drug; for effect on αIIbβ3 headpiece conformation in gel filtration: Mg2+ and Mn2+ buffers
# How it was run: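 Superdex 200 column equilibrated with 10 µM test compound in HEPES-buffered saline containing either 1 mM Mg2+/1 mM Ca2+ or 2 mM Mn2+/0.2 mM Ca2+. αIIbβ3 headpiece (30 µg) pre-incubated 30 min at RT with 60 µM compound in matching buffer, then chromatographed. Hydrodynamic radius taken from elution. Two runs, or one, per compound; controls ≥3.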
# [4] = molecular target: αIIbβ3 WT (Homo sapiens, UniProt P05106+P08514); assay: MBC319.4 Fab LIBS epitope exposure on αIIbβ3 WT transfectants; type: cell-based; conditions: inhibitors at 100x Kd
# How it was run: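 Cells transiently transfected with αIIbβ3 received valproic acid (3 mM final) and glucose (0.4%) at 24 h, and were washed at 48 h in EDTA-containing then plain L-15/0.1% BSA. Cells were incubated with 20 nM Alexa647-MBC319.4 Fab plus inhibitor (Kd from FITC-echistatin competition on WT transfectants) in L15/0.1% BSA, 22°C for 2 h. Read-out was unwashed flow cytometry.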
# [5] = molecular target: αIIbβ3_N305T (Homo sapiens, UniProt P05106+P08514, N331T); assay: MBC319.4 Fab LIBS epitope exposure on αIIbβ3_N305T transfectants; type: cell-based; conditions: αIIbβ3 N305T transfectants, inhibitors at 100x Kd
# How it was run: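 αIIbβ3_N305T transfectants of α5/αV-knockout Expi293F cells, harvested 48 h post-transfection and EDTA-washed. Incubated with 20 nM Alexa647-labelled MBC319.4 Fab and test compound in L-15 with 0.1% BSA, equilibrated 2 h at 22°C. Fab binding read by flow cytometry without washing, as MFI.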
# [6] = system: clot retraction in human PRP; assay: Clot retraction in platelet-rich plasma; type: cell-based; conditions: thrombin
# How it was run: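 Citrated human PRP pre-incubated 20 min at RT with test compound or buffer (in Tyrode's buffer + 1% BSA) at several concentrations. Glass-tube clot retraction started with thrombin (7.5 U/ml stock) at 37°C and imaged every 15 min. Retraction = 1 − (clot area/whole reaction area). IC50 at 30 and 90 min from a three-parameter inhibitor-response fit. Three runs, PRP from three donors.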
# [7] = system: αIIbβ3 on platelets; conditions: cited from earlier work; for LIBS epitopes on platelets in platelet-rich plasma: ref Baba et al., Murphy et al.
# [8] = after activation with thrombin 0.5 U/ml
Compound,effect on structure of closed αIIbβ3 headpiece in crystals ([1]; soaked in Mg2+),effect on structure of closed αIIbβ3 headpiece in crystals ([1]; soaked in Mn2+),LIBS epitope exposure (integrin extension) on washed platelets ([2]; absence of thrombin),effect on αIIbβ3 headpiece opening in gel filtration ([3]; 1 mM Mg2+/1 mM Ca2+),effect on αIIbβ3 headpiece opening in gel filtration ([3]; 2 mM Mn2+/0.2 mM Ca2+),inhibition of clot retraction [6],"LIBS epitope exposure (integrin extension) on washed platelets [2, 8]",also measured
"N=C(N)c1ccc(-c2ccc(OC[C@@H]3C[C@@H](CC(=O)O)C(=O)N3)cc2)cc1 [fradafiban, 2-((3S,5S)-5-(((4’-carbamimidoyl-[1,1’-biphenyl]-4-yl)oxy)methyl)-2-oxopyrrolidin-3-yl)acetic acid]",did not cause any conformational change,induced a 2 Å movement in the β1-α1 loop at the Cα atom of Ser-123 toward ligand,modestly but significantly induced integrin extension,did not cause headpiece opening,induced headpiece opening as completely as tirofiban,–,–,–
eptifibatide,Ser-123 displaced water 1 to coordinate directly to the MIDAS metal ion,–,Stronger extension,–,–,–,–,LIBS (MBC319.4) epitope exposure [4]: strongly induced LIBS exposure
"N=C(N)c1ccc(C2=NOC(CN3CCN(CC(=O)O)CC3)C2)cc1 (stereo not shown) [BMS4–1, 3-(4-((3-(4-carbamimidoylphenyl)-4,5-dihydroisoxazol-5-yl)methyl)piperazin-1-yl)acetic acid]",–,remained in the closed state,–,–,–,effective,decreased,LIBS (MBC319.4) epitope exposure [5]: significantly suppressed LIBS induction; effect on αIIbβ3 headpiece conformation in gel filtration [3]: closure stabilizing
"(2S)-2-((butoxycarbonyl)amino)-3-(2-(3-(4-carbamimidoylphenyl)-4,5-dihydroisoxazol-5-yl)acetamido)propanoic acid [roxifiban]",–,Ser-123 displaced water 1 to coordinate directly to the MIDAS metal ion,Stronger extension,caused the headpiece to elute earlier in gel filtration,–,effective,–,LIBS (MBC319.4) epitope exposure [4]: Weaker but significant induction; hydrodynamic radius of αIIbβ3 headpiece ([3]; 2 mM Mn2+/0.2 mM Ca2+): ~ 5.36 nm
CCOC(=O)COC1CCN(C(=O)[C@H](C)NC(=O)c2ccc(C(=N)NO)cc2)CC1 [sibrafiban],did not cause any conformational change,induced a 2 Å movement in the β1-α1 loop at the Cα atom of Ser-123 toward ligand,modestly but significantly induced integrin extension,did not cause headpiece opening,induced headpiece opening as completely as tirofiban,effective,–,"LIBS epitopes on platelets in platelet-rich plasma ([7]; 2001, 1998): not to induce LIBS epitopes"
"O=C(O)CN1CCN(CC2CC(C3CCNCC3)=NO2)CC1 (stereo not shown) [BMS4–3, 2-(4-((3-(piperidin-4-yl)-4,5-dihydroisoxazol-5-yl)methyl)piperazin-1-yl)acetic acid]",–,remained in the closed state,–,–,–,–,–,effect on αIIbβ3 headpiece conformation in gel filtration [3]: closure stabilizing
[H]/N=C(/N)c1ccc(C(=O)N[C@@H](Cc2ccc(O)cc2)C(=O)N2CCC(OCC(=O)O)CC2)cc1 [lamifiban],did not cause any conformational change,induced a 2 Å movement in the β1-α1 loop at the Cα atom of Ser-123 toward ligand,modestly but significantly induced integrin extension,did not cause headpiece opening,induced headpiece opening as completely as tirofiban,–,–,"LIBS epitopes on platelets in platelet-rich plasma ([7]; 2001, 1998): not to induce LIBS epitopes; exposure of LIBS epitopes on αIIbβ3 on platelets ([7]; ref Murphy et al., 1998): did not induce exposure of LIBS epitopes"
N=C(N)c1ccc(C(=O)N[C@@H](Cc2ccc([N+](=O)[O-])cc2)C(=O)N2CCc3nn(CC(=O)O)cc3C2)cc1 [UR-2922],no structural perturbation,no structural perturbation,–,neither UR-2922 nor BMS4 increased the hydrodynamic radius,shifted the headpiece to a smaller hydrodynamic radius than the control,effective,decreased,"LIBS (MBC319.4) epitope exposure [5]: significantly suppressed LIBS induction; LIBS epitopes on platelets ([7]; Mg2+ ref Baba et al., 2001): not to induce LIBS epitopes"
"N=C(N)c1ccc(N2C[C@H](CN3CCN(CCC(=O)O)CC3)OC2=O)cc1 [gantofiban analog, (S)-3-(4-((3-(4-carbamimidoylphenyl)-2-oxooxazolidin-5-yl)methyl)piperazin-1-yl)propanoic acid]",–,induced movement of the β1-α1 loop and Ser-123 sidechain oxygen into the position of water 1,–,–,–,–,–,effect on αIIbβ3 headpiece conformation in gel filtration [3]: does in both Mg^2+ and Mn^2+
"CN1Cc2cc(C(=O)N3CCC(C4CCNCC4)CC3)ccc2N[C@@H](CC(=O)O)C1=O [lotrafiban, (S)-2-(7-([4,4’-bipiperidine]-1-carbonyl)-4-methyl-3-oxo-2,3,4,5-tetrahydro-1H-benzo[e][1,4]diazepin-2-yl)acetic acid]",Ser-123 displaced water 1 to coordinate directly to the MIDAS metal ion,–,Stronger extension,caused the headpiece to elute earlier in gel filtration,–,–,–,LIBS (MBC319.4) epitope exposure [4]: strongly induced LIBS exposure; hydrodynamic radius of αIIbβ3 headpiece ([3]; 2 mM Mn2+/0.2 mM Ca2+): ~ 5.36 nm
fibrinogen γ C-terminal dodecapeptide: fibrinogen γ C-terminal dodecapeptide HHLGGAKQAGDV,–,–,–,–,–,–,–,LIBS (MBC319.4) epitope exposure [4]: Weaker but significant induction
"N=C(N)c1ccc(C2=NOC(CN3CCC(CC(=O)O)CC3)C2)cc1 (stereo not shown) [BMS4–2, 2-(1-((3-(4-carbamimidoylphenyl)-4,5-dihydroisoxazol-5-yl)methyl)piperidin-4-yl)acetic acid]",–,–,–,–,stabilized headpiece opening,effective,showing significant induction except for BMS4–2 (p=0.06),Ser-123 sidechain oxygen - MIDAS Mn2+ ion distance ([1]; soaked in Mn2+): 3.7±0.1 Å; conformational state of headpiece molecules in the crystal lattice ([1]; soaked in Mn2+): state 2
Cl.Cl.Cl.N=C(N)c1ccc(N2CCN(C3CCN(CC(=O)O)CC3)CC2)cc1 [GR144053],–,–,–,–,–,–,decreased,LIBS (MBC319.4) epitope exposure [5]: significantly suppressed LIBS induction; conformational state of headpiece molecules in the crystal lattice ([1]; soaked in Mn2+): state 1; effect on αIIbβ3 headpiece conformation in gel filtration [3]: closing
"CN1CCN(C(=N)c2ccc(C3=NOC(CN4CCN(CC(=O)O)CC4)C3)cc2)CC1 (stereo not shown) [BMS4, 2-(4-((3-(4-(imino(4-methylpiperazin-1-yl)methyl)phenyl)-4,5-dihydroisoxazol-5-yl)methyl)piperazin-1-yl)acetic acid]",no structural perturbation,no structural perturbation,–,neither UR-2922 nor BMS4 increased the hydrodynamic radius,shifted the headpiece to a smaller hydrodynamic radius than the control,–,decreased,"LIBS (MBC319.4) epitope exposure [5]: significantly suppressed LIBS induction; LIBS on platelets ([7]; Mg2+ ref Breth et al., 2005): not to induce LIBS"
